Calls of active or inactive are those of the source.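 The calls were made as follows, unless noted: active = inhibition of the reporter signal at or above 50%; inactive = inhibition below 50%.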
Experiments:
[1] = inhibitors of TNFa-induced NFkB p65 translocation, primary screen, imaging, HUVEC, MLSMR starter and 10KST1 sets (AID 438;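 active = inhibition above 20% together with a positive visual image hit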;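 also: compound added about 3h40 before a 20 min TNFalpha stimulation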;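 as to inhibition: signal is the nuclear over cytoplasmic p65 intensity ratio per well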); conditions: HUVEC TNFa-induced p65 nuclear translocation; cell count: measured here: nuclei count (cytotoxicity indicator), at 2.08 µM; inhibition: at 2 µM, stronger effect = higher value, 0% TNFa-plus-vehicle, 100% no-TNFa wells
[2] = reduction of polyQ htt aggregates in cells – imaging, exon1htt(103Q)mCFP cells, high-content imaging, primary screen (AID 483;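 active = visual image review flags a hit and inhibition of aggregation exceeds 20%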;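 also: compound exposure lasted 3 days before fixation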;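 as to nuclei count: percent of the per-plate median nuclei count of sample wells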); conditions: exon1htt(103Q)mCFP cell line, aggregate imaging, at 2 µM; inhibition of aggregation: stronger effect = higher value; nuclei count: measured here: cell count, toxicity
[3] = endothelial E-selectin expression blockers – imaging, HUVEC, immunofluorescence, MLSMR starter and 10KST1 sets, primary screen (AID 487;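 active = visually confirmed hit in the image check and inhibition above 20%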;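 as to inhibition: signal is fraction of cell area covered by stained E-selectin grains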;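 as to nuclei count: 100% = median nuclei count of all wells on the same plate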); conditions: HUVEC TNFalpha-induced E-selectin immunofluorescence imaging, at 2 µM; inhibition: stronger effect = higher value; nuclei count: measured here: cell number, toxicity
[4] = molecular target: Voltage-gated potassium channel subunit beta-2 (Rattus norvegicus) (UniProt P62483); assay: inhibitors of rat Kvbeta2 reductase activity – biochemical, NADPH fluorescence, primary screen (AID 622;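 active = fluorescence slope higher than the sample average by over 3 SD, cut at about -0.22 in these data, passing the limit was not always enough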;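 also: slope of raw intensity against log time taken from 70 to 1610 s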); conditions: recombinant KvBeta, 4-cyanobenzaldehyde reduction, at 10 µM, stronger effect = higher value
Sequence of Voltage-gated potassium channel subunit beta-2 (Rattus norvegicus) (P62483 whole entry, looked up): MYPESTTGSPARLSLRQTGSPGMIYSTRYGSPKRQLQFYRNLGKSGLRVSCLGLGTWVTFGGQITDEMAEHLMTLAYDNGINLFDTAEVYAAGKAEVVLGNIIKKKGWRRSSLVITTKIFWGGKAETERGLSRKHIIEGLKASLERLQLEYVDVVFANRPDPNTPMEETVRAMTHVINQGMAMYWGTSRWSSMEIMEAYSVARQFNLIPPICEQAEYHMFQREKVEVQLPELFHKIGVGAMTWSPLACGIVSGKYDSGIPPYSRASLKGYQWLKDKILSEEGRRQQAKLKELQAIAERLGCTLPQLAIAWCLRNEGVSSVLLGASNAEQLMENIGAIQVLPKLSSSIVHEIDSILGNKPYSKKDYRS

[5] = molecular target: Voltage-gated potassium channel subunit beta-2 (Rattus norvegicus) (UniProt P62483); assay: enhancers of rat Kvbeta2 NADPH turnover – biochemical, NADPH fluorescence, primary screen (AID 623;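 active = NADPH fluorescence slope more negative than the mean of all samples by about 3 SD, 99.7% confidence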;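 also: fluorescence intensity change per second fitted from 20 to 320 s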); conditions: Recombinant KvBeta, NADPH fluorescence decrease slope, 10 min; at 10 µM; stronger effect = lower value
[6] = molecular target: Muscarinic acetylcholine receptor M4 (Homo sapiens) (UniProt P08173); assay: M4-linked GIRK flux change, two-sided – cell-based, HEK293 M4/GIRK, thallium flux, BTC-AM, M4 allosteric agonist project, primary screen (AID 625;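 active = fluorescence slope after compound addition differing from the mean of all tested samples at 99.7% confidence, mostly higher but some lower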;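 also: thallium influx through GIRK channels coupled to M4 in HEK293 cells with BTC-AM dye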); conditions: at 10 µM, actives lie on both sides
Sequence of Muscarinic acetylcholine receptor M4 (Homo sapiens) (P08173 whole entry, looked up): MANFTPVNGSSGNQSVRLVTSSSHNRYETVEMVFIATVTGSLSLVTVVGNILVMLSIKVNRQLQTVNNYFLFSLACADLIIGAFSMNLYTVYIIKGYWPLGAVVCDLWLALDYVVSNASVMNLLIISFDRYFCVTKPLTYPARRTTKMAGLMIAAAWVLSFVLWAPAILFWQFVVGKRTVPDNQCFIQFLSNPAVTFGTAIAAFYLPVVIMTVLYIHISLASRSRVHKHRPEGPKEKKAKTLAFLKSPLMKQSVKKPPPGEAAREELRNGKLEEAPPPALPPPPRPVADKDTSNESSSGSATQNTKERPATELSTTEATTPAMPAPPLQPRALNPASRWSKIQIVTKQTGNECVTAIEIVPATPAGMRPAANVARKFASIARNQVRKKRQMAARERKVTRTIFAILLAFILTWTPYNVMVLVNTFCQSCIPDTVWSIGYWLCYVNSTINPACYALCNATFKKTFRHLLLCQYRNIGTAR
How it was run: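 Material: M4/GIRK1/GIRK2 stable HEK293 cell line. Medium: pH 7.3 thallium assay buffer. Dosing: single compound concentration, 10 µM final. Schedule: 1 h dye loading, 2 min kinetic read. Measured by: kinetic fluorescence with BTC-AM dye. Read-out: post-addition slope, 15–24 s, of baseline-normalized fluorescence. Benchmarks: carbachol and DMSO controls.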

[7] = blockers of RIG-like receptor reporter activation – cell-based, Sendai virus stimulus, luciferase, 10K MLSCN set, TLR/RLR signaling modifier project, primary screen (AID 602276;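 active = inhibition at or above 50% at 10 µM; inactive = inhibition below 50%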;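 also: firefly luciferase from ISG56 promoter only with Renilla not read in this screen; 0% = Sendai virus plus DMSO and 100% = medium plus DMSO without virus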); conditions: HEK293 RL24 IRF3 luciferase reporter, at 10 µM, stronger effect = higher value
[8] = TLR3 IRF3 reporter activation blockers – cell-based, poly I:C stimulus, luciferase, 10K MLSCN set, primary screen (AID 602277); conditions: HEK293-TLR3 RL24 IRF3 luciferase reporter, at 10 µM, stronger effect = higher value

Row | SMILES | cell count [1] | inhibition [1] | inhibition of aggregation [2] | nuclei count [2] | inhibition [3] | nuclei count [3] | fluorescence slope [4] | NADPH fluorescence slope [5] | fluorescence slope [6] | inhibition [7] | inhibition [8]
1 | COc1ccc(C(=O)Nc2ccc(S(=O)(=O)Nc3nccnc3OC)cc2)cc1OC | 459 | 8.1% (inactive) | 4.1% (inactive) | 101% | -126% (inactive) | 123% | -0.601 (inactive) | 6.9e-06 (inactive) | 0.0057 (inactive) | 21.5% (inactive) | 34.3% (inactive)
2 | FC(F)Sc1nnc(-c2cccs2)n1-c1ccccc1 | 824 | -5% (inactive) | -10.1% (inactive) | 95.3% | -146% (inactive) | 122% | -0.532 (inactive) | -3.2e-05 (inactive) | 0.00612 (inactive) | 17.7% (inactive) | 31% (inactive)
3 | Cc1nc2ccccn2c1P(=O)(N1CCCCC1)N1CCCCC1 | 666 | -11.7% (inactive) | -0.1% (inactive) | 77% | -64.2% (inactive) | 108% | -0.526 (inactive) | -1.7e-06 (inactive) | 0.00464 (inactive) | 20.1% (inactive) | 20.6% (inactive)
4 | O=C(NCCC1=CCCCC1)C1CCN(S(=O)(=O)c2cccc3nsnc23)CC1 | 609 | 7.7% (inactive) | 4.8% (inactive) | 94.6% | -41.8% (inactive) | 126% | -0.443 (inactive) | -6e-05 (inactive) | 0.0046 (inactive) | 13.1% (inactive) | 26.5% (inactive)
5 | O=C(CSc1nnc(-c2cccnc2)o1)OC1CCCCC1 | 695 | -3.9% (inactive) | 22.6% (inactive) | 95.8% | -54.6% (inactive) | 126% | -0.517 (inactive) | 3.9e-05 (inactive) | 0.0051 (inactive) | 15.3% (inactive) | 16.2% (inactive)
6 | COc1ccc(Cc2nn3c(-c4cc(OC)c(OC)c(OC)c4)nnc3s2)cc1 | 552 | 7.6% (inactive) | 17.4% (inactive) | 95.1% | 20.8% (inactive) | 103% | -0.254 (inactive) | -2.7e-05 (inactive) | 0.00585 (inactive) | 14.7% (inactive) | -1.58% (inactive)
7 | COc1cc(-c2nc(S(=O)(=O)c3ccccc3)c(N3CCOCC3)o2)cc(OC)c1OC | 439 | 6% (inactive) | -5.3% (inactive) | 108% | -286% (inactive) | 126% | -0.471 (inactive) | -0.000303 (inactive) | 0.0029 (inactive) | 14.4% (inactive) | 15.3% (inactive)
8 | Oc1c(Cl)cc(Cl)c2c1NCCC2 | 313 | 0.4% (inactive) | -13.1% (inactive) | 100% | -47.5% (inactive) | 91.9% | -0.466 (inactive) | -3e-05 (inactive) | 0.00523 (inactive) | 11.2% (inactive) | 31.8% (inactive)

From PubChem BioAssay
